Assay [1] is described as follows: Ratio of platelet rich plasma to that of washed platelets.
The species entered for assay [2] is Oryctolagus cuniculus. The experiment in a line: Antagonist activity against contraction of rabbit aortic strips; (agonist activity was observed at 10e-5-10e-7M). The assay is classed as functional, Aorta. An outline of the steps:
(§1)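 Thoracic aorta segments (~3 cm) from anesthetized male New Zealand rabbits (1.4–2.4 kg), cleaned of fat; 2.0 g preload, 1 h equilibration. Contraction evoked by U 46619 (3 × 10⁻⁹ M) to plateau (20 min), then washed back to baseline. IC50 from a single determination.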

Assay [3] is filed under the species Homo sapiens. The assay is described as follows: Antagonist activity against U-46,619-induced aggregation of platelet rich plasma (PRP). Type of assay: functional. An outline of the steps:
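Human platelet-rich plasma stimulated with U 46619; aggregation inhibition measured; IC50.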

In the next assay the target is T1, Thromboxane-A synthase (Homo sapiens, UniProt P24557).
T1 sequence (P24557 whole entry): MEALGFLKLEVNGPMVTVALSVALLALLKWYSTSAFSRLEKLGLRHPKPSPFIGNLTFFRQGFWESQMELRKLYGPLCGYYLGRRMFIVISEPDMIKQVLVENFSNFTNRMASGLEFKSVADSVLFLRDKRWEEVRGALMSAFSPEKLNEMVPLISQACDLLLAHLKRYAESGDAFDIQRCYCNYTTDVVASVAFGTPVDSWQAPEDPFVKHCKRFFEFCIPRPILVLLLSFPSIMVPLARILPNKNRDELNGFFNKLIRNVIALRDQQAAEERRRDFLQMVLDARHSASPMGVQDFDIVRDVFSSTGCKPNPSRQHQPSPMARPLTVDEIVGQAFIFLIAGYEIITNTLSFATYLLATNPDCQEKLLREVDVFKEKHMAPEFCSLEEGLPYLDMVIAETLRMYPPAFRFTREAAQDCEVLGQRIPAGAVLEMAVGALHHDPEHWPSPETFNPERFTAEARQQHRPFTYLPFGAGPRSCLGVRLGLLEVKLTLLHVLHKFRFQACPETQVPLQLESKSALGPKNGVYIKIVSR
The assay is described as follows: Inhibitory activity against human Thromboxane A2 synthase. An outline of the steps: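 Human platelet microsomal preparation incubated with (14C)arachidonic acid; thromboxane synthase inhibition read as reduced TxB₂ formation; IC50.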

For assay [4], the species on record is Homo sapiens. The experiment in a line: Inhibitory activity against U-46,619-induced aggregation of washed human platelets. The assay is classed as functional. An outline of the steps: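 Aspirin-treated, washed human platelets stimulated with U 46619 (stable PGH₂/TxA₂ mimic); aggregation inhibition measured; IC50.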
The species entered for assay [5] is Oryctolagus cuniculus. The assay is described as follows: Antagonist activity against contraction of rabbit aortic strips. Type of assay: functional. The note with it: Aorta. The method in brief:
as §1

The text below walks through data of ChEMBL document CHEMBL1126260, “Thromboxane receptor antagonism combined with thromboxane synthase inhibition. 2. Synthesis and biological activity of 8-(benzenesulfonamido)-7-(3-pyridinyl)octaonic acid and related compounds” (J Med Chem, 1992).

SMILES strings stand for the structures.

Usually IC50 stands for the point on the concentration scale where inhibition reaches its midpoint. Higher therefore signals weaker potency in that assay. As for `Cl.O=C(O)CCCCCC(CNS(=O)(=O)c1ccc(Cl)cc1)c1cccnc1` (stereo not drawn), the Ratio in assay [1] is recorded as 30. The values for the IC50 entry in the assay filed under Oryctolagus cuniculus [2] and in the assay listed under Homo sapiens [3] were “Agonist” and 600 nM, respectively.
`CN(CC(CCCCCC(=O)O)c1cccnc1)S(=O)(=O)c1ccc(Cl)cc1` (stereo not drawn): the IC50 against Thromboxane-A synthase and in the assay listed under Homo sapiens [4] was over 10000 nM each time.
Regarding `Cl.O=C(O)CCCCCCC(CNS(=O)(=O)c1ccc(Cl)cc1)c1cccnc1` (stereo not drawn), the Ratio in assay [1] worked out at 20. For the same compound, the IC50 result in the assay filed under Oryctolagus cuniculus [2] is “Agonist”; on Thromboxane-A synthase, 240 nM; in the assay filed under Homo sapiens [4] it was 10 nM; in the assay filed under Homo sapiens [3], 200 nM.
Turning to `Cc1ccccc1S(=O)(=O)NCC(CCCCCC(=O)O)c1cccnc1` (stereo not drawn), the IC50 is 200 nM against Thromboxane-A synthase and 380 nM in the assay listed under Homo sapiens [4].
In the same order, the values of `COc1ccc(S(=O)(=O)NCC(CCCCCC(=O)O)c2cccnc2)cc1` (stereo not drawn) are 940 nM and 300 nM.
For `O=C(O)CCCCCC(CNS(=O)(=O)c1ccccc1)c1cccnc1` (stereo in doubt; 25) the same measures were over 10000 nM and 250 nM.
`O=C(O)CCCCCC(CNS(=O)(=O)c1ccc([N+](=O)[O-])cc1)c1cccnc1` (stereo not drawn): the figures for the IC50 at Thromboxane-A synthase and in the assay filed under Homo sapiens [4] were 120 nM and 70 nM, respectively.
In the same order, the values of `O=C(O)CCCC(CNS(=O)(=O)c1ccc(Cl)cc1)c1cccnc1` (stereo not drawn) are 2000 nM and over 10000 nM.
In the same order, the values of `O=C(O)CCCCC(CNS(=O)(=O)c1ccc(Cl)cc1)c1cccnc1` (stereo not drawn) are 77 nM and 80 nM.
As to `O=C(O)COc1ccc(CCNS(=O)(=O)c2ccccc2)cc1` [SULOTROBAN], the Ratio in assay [1] was found to be 2.6. Further, the IC50 in the assay listed under Homo sapiens [4] came to 1500 nM; in the assay listed under Homo sapiens [3], 4000 nM.
With `Cl.O=C(O)CCCCCC(CNS(=O)(=O)c1ccc(Cl)c(Cl)c1)c1cccnc1` (stereo not drawn), the Ratio in assay [1] was 32. For the same compound, the IC50 against Thromboxane-A synthase was determined as 40 nM; in the assay listed under Homo sapiens [4], 80 nM; in the assay filed under Homo sapiens [3], 2500 nM; in the assay listed under Oryctolagus cuniculus [5], 1000 nM.
Take `NC(=O)CCCCCC(CNS(=O)(=O)c1ccccc1)c1cccnc1` (stereo not drawn): the IC50 against Thromboxane-A synthase and in the assay listed under Homo sapiens [4] was over 10000 nM throughout.
Turning to `Cl.O=C(O)CCCCCC(CNS(=O)(=O)c1ccccc1)c1cccnc1` (stereo in doubt; 6), the Ratio in assay [1] worked out at 8.2. Further, the IC50 stood at 210 nM at Thromboxane-A synthase, 250 nM in the assay filed under Homo sapiens [4], 2100 nM in the assay listed under Homo sapiens [3] and 400 nM in the assay filed under Oryctolagus cuniculus [5].
`O=C(O)CCCCCC(CNS(=O)(=O)c1ccc(C(=O)O)cc1)c1cccnc1` (stereo not drawn): the IC50 against Thromboxane-A synthase and in the assay listed under Homo sapiens [4] was over 10000 nM in each case.
On to `Cc1ccc(S(=O)(=O)NCC(CCCCCC(=O)O)c2cccnc2)cc1` (stereo not drawn), for which the figures for the IC50 against Thromboxane-A synthase and in the assay filed under Homo sapiens [4] were 50 nM and 200 nM, respectively.
For `COC(=O)CCCCCC(CNS(=O)(=O)c1ccccc1)c1cccnc1` (stereo not drawn) the same measures were over 10000 nM and over 10000 nM.
